26 compounds from ChEMBL document CHEMBL1641466, “Structure based evolution of a novel series of positive modulators of the AMPA receptor” (Bioorg Med Chem Lett, 2011) can be followed below.

Structures are written as SMILES. In brackets after ≈: the same amount, converted by molar mass. Where only a bound is given, the exact number is not on record here.

For one series, the target named is Glutamate receptor 2 (Homo sapiens, UniProt P42262). The series is described as follows: Modulatory activity at GluA2 receptor LBD.
Series [1] can be described thus: Half life in Wistar rat at 1 mg/kg, iv and 5 mg/kg, po. It is filed as ADME, organism-based. As to conditions: in vivo. An outline of the steps: (§1)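 Wistar BRL rats; pharmacokinetics from 1 mg/kg i.v. and 5 mg/kg p.o. dosing; plasma clearance, half-life and oral bioavailability (F%) derived.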
Series [2] can be described thus: Plasma concentration in Wistar rat at 1 mg/kg, iv and 5 mg/kg, po. It is filed as ADME, organism-based.
Series [3] can be described thus: Intrinsic clearance in rat microsomes assessed per mg of protein. It is filed as ADME, Microsome.
The nature of series [4]: Permeability from apical to basolateral side of human Caco2 cells. It counts as ADME, cell-based. The conditions noted are these: Caco-2, read-out: permeability.
The nature of series [5]: Intrinsic clearance in human microsomes assessed per mg of protein. It counts as ADME, Microsome.
Series [6] can be described thus: Bioavailability in Wistar rat at 1 mg/kg, iv and 5 mg/kg, po. It is filed as ADME, organism-based. The conditions noted are these: in vivo. An outline of the steps:
as §1

Series [7] can be described thus: Permeability from basolateral to apical side of human Caco2 cells. As to conditions: Caco-2, read-out: permeability. It counts as ADME, cell-based. On the technique in general: Passage across Caco-2 layers is used to estimate intestinal permeability.
The nature of series [8]: Cmax in Wistar rat cerebrospinal fluid at 2 mg/kg, ip. It counts as ADME, organism-based. Details: dose 2 mg/kg, route intraperitoneal. A digest of the protocol: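 Wistar BRL rats dosed 2 mg/kg i.p.; drug concentration measured in CSF to gauge CNS exposure, Cmax reported.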
A short description of series [9]: Half life in Wistar rat at 2 mg/kg, iv and 10 mg/kg, po. It is filed as ADME, organism-based. As to conditions: in vivo.
The nature of series [10]: Volume of distribution at steady state in Wistar rat at 2 mg/kg, iv and 10 mg/kg, po. It counts as ADME, organism-based. The conditions noted are these: in vivo, read-out: Vdss.
A short description of series [11]: Bioavailability in Wistar rat at 2 mg/kg, iv and 10 mg/kg, po. It counts as ADME, organism-based. As to conditions: in vivo.
The nature of series [12]: Clearance in Wistar rat at 2 mg/kg, iv and 10 mg/kg, po. It is filed as ADME, organism-based. As to conditions: in vivo.
Another series deals with Hepatocyte. The series is described as follows: Metabolic stability in rat hepatocytes assessed per cells. It is filed as ADME, cell-based.
Series [13] is described as follows: Solubility of the compound. It counts as physicochemical.

Chain of Glutamate receptor 2 (P42262 whole entry, the tested form may be a part): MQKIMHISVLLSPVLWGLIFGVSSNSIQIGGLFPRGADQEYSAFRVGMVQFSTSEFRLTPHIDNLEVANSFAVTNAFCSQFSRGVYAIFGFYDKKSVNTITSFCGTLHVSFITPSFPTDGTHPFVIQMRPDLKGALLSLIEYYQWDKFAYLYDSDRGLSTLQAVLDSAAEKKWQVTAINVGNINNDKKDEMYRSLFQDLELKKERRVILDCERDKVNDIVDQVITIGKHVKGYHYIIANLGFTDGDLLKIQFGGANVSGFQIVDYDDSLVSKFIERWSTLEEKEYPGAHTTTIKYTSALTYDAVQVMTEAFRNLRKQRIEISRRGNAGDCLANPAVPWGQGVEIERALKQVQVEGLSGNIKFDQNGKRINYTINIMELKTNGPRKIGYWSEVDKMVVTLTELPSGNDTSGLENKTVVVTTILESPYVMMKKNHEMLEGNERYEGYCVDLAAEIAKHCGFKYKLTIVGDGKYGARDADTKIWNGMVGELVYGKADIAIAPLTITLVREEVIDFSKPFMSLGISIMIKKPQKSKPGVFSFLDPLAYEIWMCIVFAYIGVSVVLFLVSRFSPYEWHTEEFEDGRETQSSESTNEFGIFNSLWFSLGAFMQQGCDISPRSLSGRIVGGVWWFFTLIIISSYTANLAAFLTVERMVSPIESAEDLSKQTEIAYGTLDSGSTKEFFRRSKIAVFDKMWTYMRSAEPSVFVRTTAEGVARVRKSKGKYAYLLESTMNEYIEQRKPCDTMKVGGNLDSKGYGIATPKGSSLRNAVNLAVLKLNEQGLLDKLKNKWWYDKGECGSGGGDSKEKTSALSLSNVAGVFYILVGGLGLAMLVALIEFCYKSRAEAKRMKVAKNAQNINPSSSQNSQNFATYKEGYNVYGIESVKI

As usually defined, the EC50 is the concentration at which the effect is half-maximal. `CC(C)S(=O)(=O)N[C@H]1Cc2ccc(Cc3ccc(C(F)(F)F)o3)cc2C1`: the EC50 on Glutamate receptor 2 was 1000 nM. A word on the half-life: it is how long it takes for the measured level to halve. The term microsomal CLint denotes a measure of how fast metabolising enzymes remove a compound, apart from limits set by blood flow. Read a low microsomal CLint as greater metabolic stability. As usually defined, the bioavailability is dose-corrected exposure relative to a reference, in per cent. `CC(C)S(=O)(=O)NC[C@H](C)c1ccc(-n2cc(CO)c(C(F)(F)F)n2)cc1`: in series [1], the half-life is 1 h. In series [2], this compound displayed a clearance of 49.7 mL/min/kg. Moreover, the microsomal CLint in [3] and in series [5] was less than 12 µL/min/mg throughout. The Papp A→B in series [4] is 20.6 ×10⁻⁶ cm/s. Further, the bioavailability in series [6] worked out at 3.2%. Also, the Papp B→A in [7] was 28.7 ×10⁻⁶ cm/s. The term Cmax denotes the peak of the concentration-time curve. By solubility is commonly meant how much of the substance goes into solution per volume. Low values mean a poorly soluble substance, high ones a readily soluble substance. `O=S(=O)(N[C@@H]1Cc2ccc(Cn3cc(CO)c(C(F)(F)F)n3)cc2C1)C(F)(F)F` had a Cmax in series [8] of 120 nM. For the same compound, the half-life in series [9] is 7.4 h. For the same compound, in series [10], the Vd turned out to be 1 L/kg. The compound further showed a bioavailability in series [11] of 100%. Also, the results for the clearance in series [3], in [12] and in series [5] were less than 12 µL/min/mg, 1.9 mL/min/kg and less than 12 µL/min/mg, respectively. The compound further showed a 50% effective concentration (EC50) on Glutamate receptor 2 of 2510 nM. Also, the Papp A→B in [4] was 16.9 ×10⁻⁶ cm/s. The Stability in the series with Hepatocyte is less than 6 µL/min. Also, the Papp B→A in [7] worked out at 26.4 ×10⁻⁶ cm/s. In series [13], this compound yielded a solubility of 84 µg/mL (≈ 189 µM).

In turn, `COc1ccccc1S(=O)(=O)NC1CCc2cc(Cn3cc(CO)c(C(F)(F)F)n3)ccc21` (stereo not given) gave a 50% effective concentration (EC50) on Glutamate receptor 2 of 2000 nM. This counts as single-digit micromolar.

`CC(C)S(=O)(=O)N[C@H]1Cc2ccc(Cn3nc(C(F)(F)F)cc3C(F)(F)F)cc2C1`: it took 100 nM to reach a half-maximal effect at Glutamate receptor 2 (EC50). The compound further registered a solubility in [13] of less than 1 µg/mL. `CC(C)S(=O)(=O)N[C@H]1Cc2ccc(Cn3nc(C(F)(F)F)c4c3CCCC4)cc2C1` had an EC50 on Glutamate receptor 2 of 1260 nM. Regarding `CC(C)S(=O)(=O)NC1CCc2cc(Cn3cc(CO)c(C(F)(F)F)n3)ccc21` (stereo not given), the 50% effective concentration (EC50) on Glutamate receptor 2 is 100 nM. Against the preceding compound, the EC50 is about 13-fold lower. On the same count and under the same terms, the result for `CS(=O)(=O)N[C@H]1Cc2ccc(Cn3cc(CO)c(C(F)(F)F)n3)cc2C1` reads 7940 nM. The same measure, in the same setting: the result for `CS(=O)(=O)NC1CCc2cc(Cn3cc(CO)c(C(F)(F)F)n3)ccc21` (stereo not given) reads 501 nM; that for `CC(C)S(=O)(=O)N[C@H]1Cc2ccc(Cn3cc(CF)c(C(F)(F)F)n3)cc2C1`, 1260 nM; that for `Cn1cc(S(=O)(=O)NC2CCc3cc(Cn4cc(CO)c(C(F)(F)F)n4)ccc32)c(C(F)(F)F)n1` (stereo not given), 1260 nM. As to `NC(=O)c1c(NC(=O)Cn2cc(CO)c(C(F)(F)F)n2)sc2c1CCCC2`, the EC50 at Glutamate receptor 2 is 398 nM. The compound further had a solubility in [13] of 20 µg/mL (≈ 49.7 µM). On Glutamate receptor 2, `CN(C)S(=O)(=O)N[C@@H]1Cc2ccc(Cn3cc(CO)c(C(F)(F)F)n3)cc2C1` showed an EC50 of 1000 nM. In other words, the single-digit micromolar range. With `O=S(=O)(NC1CCc2cc(Cn3cc(CO)c(C(F)(F)F)n3)ccc21)C1CC1` (stereo not given), the concentration for a half-maximal effect (EC50) on Glutamate receptor 2 is 158 nM.

As for `CCn1nc(C(F)(F)F)cc1Cc1ccc2c(c1)C[C@@H](NS(=O)(=O)C(C)C)C2`, a half-maximal response at Glutamate receptor 2 (EC50) required 1260 nM. This EC50 lies about 8-fold higher than the previous one. In turn, `CC(C)S(=O)(=O)N[C@H]1Cc2ccc(Cn3nc(C(F)(F)F)c4c3CCNC4)cc2C1` gave an EC50 on Glutamate receptor 2 of 1580 nM. Regarding `CC(C)S(=O)(=O)N[C@@H]1Cc2ccc(Cn3cc(CO)c(C(F)(F)F)n3)cc2C1`, the concentration for a half-maximal effect (EC50) at Glutamate receptor 2 was 398 nM. Take `O=S(=O)(N[C@@H]1Cc2ccc(Cn3cc(CO)c(C(F)(F)F)n3)cc2C1)C1CC1`: the EC50 on Glutamate receptor 2 was 2510 nM. This EC50 is about 6.3-fold higher than that of the compound before.

Take `CC(C)S(=O)(=O)NC1Cc2ccc(-n3cc(CO)c(C(F)(F)F)n3)cc2C1` (racemic): on Glutamate receptor 2, the EC50 is more than 31600 nM. Compound `O=S(=O)(N[C@H]1Cc2ccc(Cn3cc(CO)c(C(F)(F)F)n3)cc2C1)C(F)(F)F` had a half-maximal effective concentration (EC50) at Glutamate receptor 2 of 5010 nM.

The compound `CCS(=O)(=O)N[C@H]1Cc2ccc(Cn3cc(CO)c(C(F)(F)F)n3)cc2C1` had an EC50 at Glutamate receptor 2 of 398 nM. `CC(C)S(=O)(=O)N[C@H]1Cc2ccc(Cn3cc(CO)c(C(F)(F)F)c3)cc2C1` showed an EC50 at Glutamate receptor 2 of 794 nM.

`CC(C)S(=O)(=O)N[C@H]1Cc2ccc(Cn3cc(CCO)c(C(F)(F)F)n3)cc2C1`: the EC50 on Glutamate receptor 2 was 1260 nM. On the same count and under the same terms, the result for `CC(C)S(=O)(=O)N[C@H]1Cc2ccc(Cn3ncc(CO)c3C(F)(F)F)cc2C1` reads 3980 nM.

As for `CC(C)S(=O)(=O)N[C@H]1Cc2ccc(Cn3cc(CO)c(C(F)(F)F)n3)cc2C1`, the microsomal CLint in series [3] came out at 31 µL/min/mg; in series [5] it was 23 µL/min/mg. On Glutamate receptor 2, this compound gave an EC50 of 501 nM. The Papp A→B in series [4] stood at 12.8 ×10⁻⁶ cm/s. Besides, the Papp B→A in [7] worked out at 29 ×10⁻⁶ cm/s. In series [9], `CCNCc1cn(CC(=O)Nc2sc3c(c2C(N)=O)CCCC3)nc1C(F)(F)F` showed a half-life of 1.1 h. Besides, the EC50 on Glutamate receptor 2 was 794 nM.
